Measured values of several laboratories.
Target: Serine/threonine-protein kinase STK11 (STK11, Homo sapiens, UniProt Q15831)
Sequence (Q15831 1-433, as in one of the studies): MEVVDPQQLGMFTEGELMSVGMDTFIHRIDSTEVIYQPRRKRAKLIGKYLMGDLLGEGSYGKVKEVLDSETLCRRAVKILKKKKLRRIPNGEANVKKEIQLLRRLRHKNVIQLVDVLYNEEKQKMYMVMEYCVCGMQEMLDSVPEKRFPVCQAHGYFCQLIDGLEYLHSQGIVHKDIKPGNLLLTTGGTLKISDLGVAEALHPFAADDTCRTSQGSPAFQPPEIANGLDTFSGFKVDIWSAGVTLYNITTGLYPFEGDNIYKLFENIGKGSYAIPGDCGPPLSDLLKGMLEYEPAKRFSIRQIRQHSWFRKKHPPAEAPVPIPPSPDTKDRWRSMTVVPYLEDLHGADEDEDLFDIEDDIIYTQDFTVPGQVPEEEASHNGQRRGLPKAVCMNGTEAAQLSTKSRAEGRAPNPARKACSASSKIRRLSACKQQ

The remaining binding of `O=C(O)[C@@H]1[C@@H](Cn2nnc3ccccc3c2=O)CC[C@H]1C(=O)c1ccc(OCCC2CCOCC2)cc1` is reported as 94% (cell-free assay; competition with immobilised ligand; 1 µM).
For `CCN1CCN(Cc2ccc(C(=O)Nc3ccc(C)c(Oc4ccc5c(c4)CC(=O)N5)c3)cc2C(F)(F)F)CC1`, the remaining binding was 100% (binding; competition with immobilised ligand; 1 µM).
For `O=C(O)c1cc(-c2ccc(C3CCNCC3)cc2)c2ccc(-c3ccc(C(F)(F)F)cc3)cc2c1`, the remaining binding was 100% (cell-free assay; competition with immobilised ligand; 1 µM).
The remaining binding of `O=C(NCCCN1CCOCC1)c1ccc(Nc2nccc(-c3cc4ccccc4s3)n2)cc1` is reported as 3.9% (binding; competition with immobilised ligand; 1 µM).
With `Cc1cnn2ncc(-c3ccnc(N(C)C)n3)c2c1` the remaining binding was 99% (binding; 1 µM).
With `O=C(c1ccc(Nc2ncc(Cl)c(-c3cc4ccccc4s3)n2)cc1)N1CCC(N2CCCC2)CC1` the remaining binding was 1.6% (binding; competition with immobilised ligand; 1 µM).
`C[C@H](c1ccc(F)cc1)N(Cc1cccc(C(=O)O)c1)C(=O)c1cnc2ccccc2c1` gave a remaining binding of 100% (cell-free assay; competition with immobilised ligand; 1 µM).
For `COc1cnc(Nc2cccc(S(N)(=O)=O)c2)nc1N1CCN(c2ccccc2)C(=O)C1`, the remaining binding was 100% (binding; competition with immobilised ligand; 1 µM).
With `CC(C)(C)c1ccc(-c2nc(CBr)nn2-c2cccc(O)c2)cc1` the remaining binding was 100% (cell-free assay; competition with immobilised ligand; 10 µM).
With `C[C@@H]1CN(c2ccc3ncc(-c4ccc5[nH]nc(C6CC6)c5c4)n3n2)C[C@H](C)O1` the remaining binding was 72% (binding; competition with immobilised ligand; 50 nM).
For `Cc1cc(NC(=O)c2cccc(S(F)(F)(F)(F)F)c2)cc(-n2ccn3nc(-c4cccnc4)cc23)c1`, the remaining binding was 100% (cell-free assay; competition with immobilised ligand; 1 µM).
`COc1ncc2cc3ccccc3nc2c1C#N` has a remaining binding of 99% (cell-free assay; competition with immobilised ligand; 5 µM).
The remaining binding of `CN(C)c1nccc(-c2cnc3ncccn23)n1` is reported as 100% (binding; 1 µM).
`N#Cc1ccccc1CSc1nnc2c(n1)[nH]c1ccccc12` gave a remaining binding of 87% (binding; competition with immobilised ligand; 10 µM).
`C[C@@H]1CCN(c2nccc(-c3cnn4ncccc34)n2)C1` has a remaining binding of 100% (binding; 1 µM).
The remaining binding of `O=C(Nc1c[nH]nc1C(=O)NC1CCNCC1)c1cc(F)cc(F)c1` is reported as 78% (binding; competition with immobilised ligand; 1 µM).
`CN(CCCC(F)(F)F)c1nccc(-c2cnn3ncccc23)n1` has a remaining binding of 100% (binding; 1 µM).
For `c1cncc(-c2cccc(Nc3nccc(NC4CCCCC4)n3)c2)c1`, the remaining binding was 100% (binding; competition with immobilised ligand; 10 µM).
`Nc1c(C(=O)NCc2ccc(C(=O)NCCCC3CCCCC3)cc2)cnn1-c1ccccc1` has a remaining binding of 100% (cell-free assay; competition with immobilised ligand; 0.1 µM).
With `CN(C)c1ncc(F)c(-c2cnn3ncccc23)n1` the remaining binding was 100% (binding; 1 µM).
`CC(=O)C1=C(C)N(c2cccc(C(F)(F)F)c2)C(=O)N[C@@H]1c1ccc(C#N)nc1` gave a remaining binding of 72.8% (cell-free assay; competition with immobilised ligand; 1 µM).
`Cc1cnc(Nc2ccc(C(=O)N3CCC(N4CCCC4)CC3)cc2)nc1-c1cc2ccccc2s1` gave a remaining binding of 2.5% (binding; competition with immobilised ligand; 1 µM).
With `CN(C)c1nccc(-c2cnn3ncccc23)n1` the remaining binding was 100% (binding; 1 µM).
`CN(C)C(=O)Cn1cc(-c2nc([C@@](C)(c3ccc(-c4cnc(N)nc4)cc3)C3CC3)no2)cn1` gave a remaining binding of 77% (cell-free assay; competition with immobilised ligand; 1 µM).
